The text below walks through data of ChEMBL document CHEMBL6092210, “Synthesis, in vitro and in vivo biological evaluation of novel dual compounds targeting both acetylcholinesterase and serotonergic 5-HT4 receptors with potential interest in the treatment of Alzheimer's disease” (Eur J Med Chem, 2024).

Data set [1] is described as follows: Toxicity in C57BL/6 mouse assessed as reversal of scopolamine-induced spontaneous alternation deficit at 3 mg/kg, sc incubated for 30 mins. Format: organism-based. Particulars: in vivo, 0.5 h.
Data set [2] can be described thus: Drug metabolism in human liver microsome measured at 20 mins by UPLC/QE-orbitrap-MS method. Format: ADME. Particulars: microsomes. Put shortly: (§1)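 Test compound as fumarate salt incubated with human, dog, mouse or rat liver microsomes over 0–60 min. Parent remaining measured by UPLC/QE-orbitrap-MS as relative LC/MS peak area (% of 0 min), n = 1.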
(Microsomes from liver hold many membrane-bound enzymes, among them those of drug oxidation.)

The nature of data set [3]: Drug metabolism in mouse liver microsome measured at 60 mins by UPLC/QE-orbitrap-MS method. Format: ADME. To be noted: microsomes, 1 h. In a few lines:
as §1

The target of data set [4] is T1, Cytochrome P450 2A6 (Homo sapiens, UniProt P11509).
T1 sequence (P11509 whole entry): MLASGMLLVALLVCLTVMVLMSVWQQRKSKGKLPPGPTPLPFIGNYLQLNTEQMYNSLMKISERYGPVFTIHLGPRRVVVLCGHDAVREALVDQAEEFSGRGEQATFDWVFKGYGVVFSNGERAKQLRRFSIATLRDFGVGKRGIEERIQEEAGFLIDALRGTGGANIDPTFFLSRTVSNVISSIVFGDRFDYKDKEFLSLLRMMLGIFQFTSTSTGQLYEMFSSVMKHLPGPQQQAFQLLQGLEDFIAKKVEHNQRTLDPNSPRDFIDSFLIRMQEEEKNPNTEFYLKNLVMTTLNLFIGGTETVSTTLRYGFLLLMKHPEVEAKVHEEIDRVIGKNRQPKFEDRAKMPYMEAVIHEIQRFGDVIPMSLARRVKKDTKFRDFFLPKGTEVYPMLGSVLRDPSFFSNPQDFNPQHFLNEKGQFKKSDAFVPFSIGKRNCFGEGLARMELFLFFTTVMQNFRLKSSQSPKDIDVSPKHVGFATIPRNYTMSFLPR
In words: Inhibition of CYP2A6 in human liver microsomes using coumarin as substrate. It counts as ADME, Microsome. Put shortly: (§2)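 Human liver microsomes with a cocktail of CYP-specific probe substrates; metabolite formation monitored for each probe reaction. Test compound (fumarate) at 0.01, 0.1, 1, 10 and 100 μM. Control inhibitors run at a single concentration for each probe reaction. IC50 estimated.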

The target of data set [5] is T2, Cytochrome P450 2B6 (Homo sapiens, UniProt P20813).
T2 sequence (P20813 whole entry): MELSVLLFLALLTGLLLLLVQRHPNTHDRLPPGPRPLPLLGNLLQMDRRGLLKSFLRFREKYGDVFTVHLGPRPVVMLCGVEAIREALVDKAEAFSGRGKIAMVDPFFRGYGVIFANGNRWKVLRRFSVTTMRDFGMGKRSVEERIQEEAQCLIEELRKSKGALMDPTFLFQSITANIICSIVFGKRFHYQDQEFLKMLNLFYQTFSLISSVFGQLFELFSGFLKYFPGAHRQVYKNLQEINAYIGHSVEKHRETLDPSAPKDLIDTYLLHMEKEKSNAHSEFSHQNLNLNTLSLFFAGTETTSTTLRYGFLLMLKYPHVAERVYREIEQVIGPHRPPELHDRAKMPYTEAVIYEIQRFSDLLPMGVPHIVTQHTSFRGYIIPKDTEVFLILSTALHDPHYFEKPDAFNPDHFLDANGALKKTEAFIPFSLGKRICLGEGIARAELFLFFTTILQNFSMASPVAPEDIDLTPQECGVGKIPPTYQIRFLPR
In words: Inhibition of CYP2B6 in human liver microsomes using bupropion as substrate. It counts as ADME, Microsome. In a few lines: as §2

For data set [6], the target named is T3, Cytochrome P450 2C8 (Homo sapiens, UniProt P10632).
T3 sequence (P10632 whole entry): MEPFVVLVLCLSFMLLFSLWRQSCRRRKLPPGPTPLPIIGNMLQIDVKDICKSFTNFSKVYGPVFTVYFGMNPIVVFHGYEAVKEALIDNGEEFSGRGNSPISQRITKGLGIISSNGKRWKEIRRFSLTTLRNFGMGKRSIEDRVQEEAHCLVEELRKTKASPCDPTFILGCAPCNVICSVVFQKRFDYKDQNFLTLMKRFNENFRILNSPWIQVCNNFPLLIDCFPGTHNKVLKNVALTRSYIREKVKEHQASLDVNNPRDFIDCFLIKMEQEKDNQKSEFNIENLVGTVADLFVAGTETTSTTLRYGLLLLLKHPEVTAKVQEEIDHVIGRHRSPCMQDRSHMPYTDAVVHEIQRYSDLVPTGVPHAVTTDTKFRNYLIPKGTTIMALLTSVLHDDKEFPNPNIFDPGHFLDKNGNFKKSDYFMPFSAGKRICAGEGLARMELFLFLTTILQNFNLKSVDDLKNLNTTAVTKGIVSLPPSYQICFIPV
Description: Inhibition of CYP2C8 in human liver microsomes using repaglinide as substrate. Format: ADME, Microsome. In a few lines: as §2

The target in data set [7] is Cytochrome P450 2C9 (Homo sapiens, UniProt P11712). Description: Inhibition of CYP2C9 in human liver microsomes using diclofenac as substrate. Format: ADME, Microsome. Put shortly: as §2
Cytochrome P450 2C9, sequence (P11712 whole entry): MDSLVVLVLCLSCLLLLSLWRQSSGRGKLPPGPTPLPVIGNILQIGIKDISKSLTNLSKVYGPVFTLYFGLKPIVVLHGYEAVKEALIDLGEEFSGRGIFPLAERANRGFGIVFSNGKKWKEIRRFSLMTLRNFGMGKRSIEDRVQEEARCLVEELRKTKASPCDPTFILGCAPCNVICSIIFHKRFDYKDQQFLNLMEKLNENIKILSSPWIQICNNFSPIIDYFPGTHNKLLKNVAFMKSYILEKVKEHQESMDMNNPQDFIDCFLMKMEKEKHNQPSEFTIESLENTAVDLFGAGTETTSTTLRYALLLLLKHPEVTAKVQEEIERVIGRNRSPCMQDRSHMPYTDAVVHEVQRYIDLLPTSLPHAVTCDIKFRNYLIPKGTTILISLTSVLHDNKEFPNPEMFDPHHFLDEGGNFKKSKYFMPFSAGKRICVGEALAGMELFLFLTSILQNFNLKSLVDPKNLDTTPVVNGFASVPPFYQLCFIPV
The target in data set [8] is Cytochrome P450 2D6 (Homo sapiens, UniProt P10635). Description: Inhibition of CYP2D6 in human liver microsomes using dextromethorphan as substrate. Format: ADME, Microsome. In a few lines: as §2
Cytochrome P450 2D6, sequence (P10635 whole entry): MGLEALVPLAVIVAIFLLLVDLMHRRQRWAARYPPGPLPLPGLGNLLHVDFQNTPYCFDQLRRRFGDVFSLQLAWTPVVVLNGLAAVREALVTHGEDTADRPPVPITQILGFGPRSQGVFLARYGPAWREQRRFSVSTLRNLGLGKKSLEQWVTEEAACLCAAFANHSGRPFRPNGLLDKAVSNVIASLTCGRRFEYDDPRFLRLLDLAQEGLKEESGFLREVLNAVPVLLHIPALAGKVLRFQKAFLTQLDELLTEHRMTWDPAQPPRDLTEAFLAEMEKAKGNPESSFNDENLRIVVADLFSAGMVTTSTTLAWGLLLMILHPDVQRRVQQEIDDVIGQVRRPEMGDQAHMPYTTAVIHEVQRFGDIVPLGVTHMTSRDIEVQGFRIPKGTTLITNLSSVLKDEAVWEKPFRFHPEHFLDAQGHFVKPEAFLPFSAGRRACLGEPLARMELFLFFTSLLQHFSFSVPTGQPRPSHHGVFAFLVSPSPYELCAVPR
Data set [9] concerns the target Cytochrome P450 3A4 (Homo sapiens, UniProt P08684). In words: Inhibition of CYP3A4 in human liver microsomes using Midazolam as substrate. It counts as ADME, Microsome. Put shortly:
as §2

Data set [10] is described as follows: Clearance in C57BL6 mouse at 3 mg/kg, iv. Format: ADME, organism-based. To be noted: in vivo. In a few lines:
(§3)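 Single iv dose of 0.3, 1 or 3 mg/kg in 0.9 % saline, three animals per dose (C57Bl6 mice, Wistar rats). Terminal cardiac-puncture blood under isoflurane at six time points. Plasma protein-precipitated and assayed by UHPLC–MS/MS (LLOQ 1 ng/mL). Parameters from non-compartmental analysis.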

A short description of data set [11]: Volume of distribution in C57BL6 mouse at 0.3 to 3 mg/kg, iv. To be noted: in vivo, dose 0.3-3 mg/kg. It counts as ADME, organism-based. In a few lines: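 Pharmacokinetics in C57Bl6 mice given the compound iv at 0.3, 1 or 3 mg/kg in 0.9 % saline (10 mL/kg), three animals per dose. Terminal cardiac blood taken under isoflurane at six time points. Plasma analyzed by UHPLC–MS/MS (LLOQ 1 ng/mL). Parameters derived by non-compartmental analysis.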

The nature of data set [12]: Half life in C57BL6 mouse at 0.3 to 3 mg/kg, iv. It counts as ADME, organism-based. To be noted: in vivo, dose 0.3-3 mg/kg. In a few lines: as §3
Data set [13] in a line: MRT in C57BL6 mouse at 0.3 to 3 mg/kg, iv. Particulars: in vivo, dose 0.3-3 mg/kg. It counts as ADME, organism-based. In a few lines: as §3

Usually IC50 stands for the concentration needed to halve the response being measured. By clearance is commonly meant the volume of plasma or blood freed of the substance per unit of time. High values mean a high capacity for elimination, low ones a low capacity for elimination. One may read the Vd as the apparent volume that relates the amount in the body to the concentration in plasma or blood. For orientation: half-life means the time needed for the level to fall by half in the phase considered. Low readings indicate rapid decline, high ones slow decline. In general, MRT refers to a mean duration of stay, worked out from the concentration-time curve.

Cytochrome P450 3A4, sequence (P08684 whole entry): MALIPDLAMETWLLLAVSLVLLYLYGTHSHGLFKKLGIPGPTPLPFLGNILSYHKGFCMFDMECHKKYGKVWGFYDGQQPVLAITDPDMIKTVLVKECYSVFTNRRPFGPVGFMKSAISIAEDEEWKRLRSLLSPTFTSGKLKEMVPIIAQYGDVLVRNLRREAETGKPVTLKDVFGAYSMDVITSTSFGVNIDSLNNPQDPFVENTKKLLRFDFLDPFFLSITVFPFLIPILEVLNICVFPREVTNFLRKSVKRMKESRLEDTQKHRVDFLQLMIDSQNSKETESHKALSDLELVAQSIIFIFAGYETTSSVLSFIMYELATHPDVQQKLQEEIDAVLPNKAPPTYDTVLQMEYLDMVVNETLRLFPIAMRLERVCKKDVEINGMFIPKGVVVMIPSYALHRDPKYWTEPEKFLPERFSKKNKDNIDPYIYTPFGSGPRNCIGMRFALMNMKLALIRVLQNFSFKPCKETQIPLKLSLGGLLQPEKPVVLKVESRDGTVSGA

Take `COc1cc(N)c(F)cc1C(=O)CCC1CCN(CC2CCCCC2)CC1.O=C(O)/C=C/C(=O)O`: in data set [1], the Activity result is recorded as “Non-toxic”. Further, the Drug metabolism in data set [2] is 78%; in [3], 17%. The concentration for half-maximal inhibition (IC50) was > 100 µM in [4]; 95.7 µM in data set [5]; > 100 µM in data set [6]; > 100 µM in [7]; 0.6 µM in data set [8]; 23.1 µM in [9]. Further, in data set [10], the clearance is 191 mL/min/kg. Moreover, the Vd in data set [11] turned out to be 3.6 L/kg. For the same molecule, in data set [12], the half-life is 47.8 min. In [13], this molecule displayed an MRT of 69 min.
